The nature of assay [1]: Compound evaluated in vitro against five gram-positive bacterial strains and geometric means of the minimum inhibitory concentrations (MIC) reported. It is filed as functional. Further details: unit not given here. In short, it runs like this:
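Geometric mean MIC across five Gram-positive strains, taken as antilog of the averaged log MIC values.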

The subject of assay [2] is Escherichia coli. Briefly: In vivo protection against gram-negative Escherichia coli vogel in mouse after subcutaneous administration. As to conditions: sc, read-out: PD50.
The nature of assay [3]: Compound evaluated in vitro against five gram-negative bacterial strains and geometric means of the minimum inhibitory concentrations (MIC) reported. Type of assay: functional. Also noted: unit not given here. In short, it runs like this:
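Geometric mean MIC across five Gram-negative strains (E. coli H560, E. coli Vogel, Enterobacter cloacae MA 2646, Klebsiella pneumoniae MGH-2, Proteus rettgeri M1771). Mean taken as antilog of the averaged log MIC values.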

In assay [4] the test system is Streptococcus pneumoniae. Briefly: In vivo protection against gram-positive Streptococcus pneumonia (SV-1) in mouse after oral administration. It is filed as functional. As to conditions: read-out: PD50.
Assay [5] has as its system Streptococcus pneumoniae. In words: In vivo protection against gram-positive Streptococcus pneumonia (SV-1) in mouse after subcutaneous administration. Type of assay: functional. To be noted: sc, read-out: PD50.
The target of a further assay is DNA gyrase (Escherichia coli, UniProt P0AES4+P0AES6). Briefly: Compound evaluated in vitro for the ability to inhibit gyrase. Type of assay: protein-complex assay. To be noted: read-out: I50 (converted). In a few lines:
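DNA gyrase isolated from Escherichia coli H560 cells; inhibition given as I50.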

In assay [6] the test system is Escherichia coli. In words: In vivo protection against gram-negative Escherichia coli vogel in mouse after oral administration. As to conditions: read-out: PD50.

This note sets out measurements from ChEMBL document CHEMBL1125245, “Quinolone antibacterials: preparation and activity of bridged bicyclic analogues of the C7-piperazine” (J Med Chem, 1991).

Take `O=C(O)c1cn(C2CC2)c2cc(N3CC4CCCC3CN4)c(F)cc2c1=O` (stereo not given): the MIC worked out at 0.06 in assay [1] and 0.08 in assay [3]. For the same molecule, the ED50 in the assay with Escherichia coli [2] was 1.6 mg/kg; in the assay with Streptococcus pneumoniae [4], > 100 mg/kg; in the assay with Streptococcus pneumoniae [5], 6.6 mg/kg; with Escherichia coli [6], 5.7 mg/kg. Further, at DNA gyrase, the IC50 is 4.85 µM.
For `Nc1c(F)c(N2CC3CCCC2CN3)c(F)c2c1c(=O)c(C(=O)O)cn2C1CC1` (stereo not given), the values for the MIC in assay [1] and in assay [3] were 0.03 and 0.04, respectively. Moreover, the ED50 was 0.7 mg/kg in the assay with Escherichia coli [2], 35 mg/kg in the assay with Streptococcus pneumoniae [4], 6.3 mg/kg in the assay on Streptococcus pneumoniae [5] and 4.8 mg/kg in the assay with Escherichia coli [6]. For the same molecule, the IC50 at DNA gyrase was 2.23 µM.
Take `O=C(O)c1cn(C2CC2)c2cc(N3C[C@H]4CC3CN4)c(F)cc2c1=O`: the MIC in assay [1] turned out to be 0.79; in assay [3] it was 0.1. Besides, the ED50 with Escherichia coli [2] is 0.6 mg/kg; in the assay on Streptococcus pneumoniae [4], > 100 mg/kg; with Streptococcus pneumoniae [5] it was 51 mg/kg; with Escherichia coli [6], 5.5 mg/kg. On DNA gyrase, the IC50 is 8.15 µM.
For the molecule `O=C(O)c1cn(C2CC2)c2cc(N3CC4CCC3CN4)c(F)cc2c1=O` (stereo not given), the MIC is on record as 0.1 in assay [1] and 0.08 in assay [3]. The ED50 is 0.7 mg/kg in the assay with Escherichia coli [2], > 100 mg/kg in the assay with Streptococcus pneumoniae [4], 24 mg/kg in the assay with Streptococcus pneumoniae [5] and 5.5 mg/kg in the assay with Escherichia coli [6]. The IC50 on DNA gyrase is 4.2 µM.
Take `O=C(O)c1cn(C2CC2)c2nc(N3CC4CCC3CN4)c(F)cc2c1=O` (stereo not given): the MIC in assay [1] was 0.11; in assay [3], 0.13. Further, the ED50 with Escherichia coli [2] is 0.7 mg/kg; in the assay on Streptococcus pneumoniae [4], > 100 mg/kg; with Streptococcus pneumoniae [5], 15.1 mg/kg; in the assay with Escherichia coli [6] it was 1.7 mg/kg. Also, at DNA gyrase, the IC50 is 17.6 µM.
Take `O=C(O)c1cn(C2CC2)c2c(F)c(N3CC4CCCC3CN4)c(F)cc2c1=O` (stereo not given): the MIC in assay [1] and in assay [3] was 0.15 each time. Moreover, the ED50 in the assay on Escherichia coli [2] came out at 1.1 mg/kg; with Streptococcus pneumoniae [4] it was 48.5 mg/kg; in the assay with Streptococcus pneumoniae [5] it was 11.9 mg/kg; with Escherichia coli [6], 2.9 mg/kg. On DNA gyrase, the IC50 was 7.45 µM.
On to `N[C@H]1C[C@H]2CC[C@@H](C1)N2c1c(F)cc2c(=O)c(C(=O)O)cn(C3CC3)c2c1F`, for which the MIC stood at 0.03 in assay [1] and 0.05 in assay [3]. Moreover, the ED50 was determined as 0.75 mg/kg in the assay on Escherichia coli [2], 8.5 mg/kg in the assay on Streptococcus pneumoniae [4], 3.1 mg/kg in the assay on Streptococcus pneumoniae [5] and 1.8 mg/kg in the assay on Escherichia coli [6]. In addition, the IC50 on DNA gyrase is 9.76 µM.
For the molecule `O=C(O)c1cn(C2CC2)c2c(F)c(N3CCN4CCC3C4)c(F)cc2c1=O` (stereo not given), the MIC in assay [1] is given as 0.15; in assay [3] it was 0.04. The ED50 with Escherichia coli [2] turned out to be 0.2 mg/kg; in the assay with Streptococcus pneumoniae [4] it was 32 mg/kg; in the assay on Streptococcus pneumoniae [5] it was 11 mg/kg; in the assay with Escherichia coli [6] it was 0.5 mg/kg. For the same molecule, on DNA gyrase, the IC50 is 7.73 µM.
In the case of `Cl.O=C(O)c1cn(C2CC2)c2nc(N3CC4CCCC3CN4)c(F)cc2c1=O` (stereo not given), the MIC in assay [1] is recorded as 0.09; in assay [3], 0.08. For the same molecule, the ED50 with Escherichia coli [2] was determined as 0.8 mg/kg; in the assay with Streptococcus pneumoniae [4], 25 mg/kg; in the assay on Streptococcus pneumoniae [5], 18 mg/kg; with Escherichia coli [6], 2.3 mg/kg. The IC50 at DNA gyrase was 7.34 µM.
For the molecule `CN1CC2C[C@@H]1CN2c1nc2c(cc1F)c(=O)c(C(=O)O)cn2C1CC1.Cl`, the MIC in assay [1] came out at 0.35; in assay [3], 0.08. Also, the ED50 with Escherichia coli [2] is 0.3 mg/kg; in the assay with Streptococcus pneumoniae [4] it was 23 mg/kg; in the assay on Streptococcus pneumoniae [5], 25 mg/kg; in the assay with Escherichia coli [6], 0.5 mg/kg. Further, at DNA gyrase, the IC50 was 9.62 µM.
